Assay results reported in ChEMBL document CHEMBL3632582, “Aspertetranones A-D, Putative Meroterpenoids from the Marine Algal-Associated Fungus Aspergillus sp. ZL0-1b14” (J Nat Prod, 2015).
Activity calls are given as the source filed them. The calls are words filed in the database; no cut-off is given here.

Columns and labels:
[1] = test system: RAW264.7; assay: Cytotoxicity against mouse RAW264.7 cells assessed as cell viability at 10 to 100 uM after 24 hrs by MTS assay; format: cell-based; conditions: raw264.7, 24 h
Outline: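 RAW264.7 cells were seeded at 2 × 10^6 cells per well and grown to 80% confluency. They were then exposed to compound over a 10–100 μM gradient for 24 h, and viability was read colorimetrically by MTS.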

[2] = test system: RAW264.7; assay: Antiinflammatory activity in mouse RAW264.7 cells assessed as inhibition of LPS-induced IL-6 production preincubated 2 hrs before LPS stimulation measured after 22 hrs by ELISA; format: functional, cell-based
Outline: (§1)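 RAW 264.7 macrophages were pretreated for 2 h with compound across 0–80 μM, with hydrocortisone (20 μM) as control. LPS was then added for a further 22 h. IL-6 or IL-1β in the culture medium was quantified by ELISA.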

[3] = test system: RAW264.7; assay: Antiinflammatory activity in mouse RAW264.7 cells assessed as inhibition of LPS-induced IL-1beta production preincubated 2 hrs before LPS stimulation measured after 22 hrs by ELISA; format: functional, cell-based; outline: as §1
[4] = test system: RAW264.7; assay: Antiinflammatory activity in mouse RAW264.7 cells assessed as inhibition of LPS-induced nitric oxide production at 33.3 uM preincubated 2 hrs before LPS stimulation measured after 22 hrs; format: functional
[5] = test system: RAW264.7; assay: Antiinflammatory activity in mouse RAW264.7 cells assessed as inhibition of LPS-induced TNFalpha production at 33.3 uM preincubated 2 hrs before LPS stimulation measured after 22 hrs by ELISA; format: functional
[6] = test system: RAW264.7; assay: Antiinflammatory activity in mouse RAW264.7 cells assessed as inhibition of LPS-induced IL-6 production at 40 uM preincubated 2 hrs before LPS stimulation measured after 22 hrs by ELISA; format: functional; outline: as §1
[7] = test system: RAW264.7; assay: Antiinflammatory activity in mouse RAW264.7 cells assessed as inhibition of LPS-induced IL-1beta production at 40 uM preincubated 2 hrs before LPS stimulation measured after 22 hrs by ELISA; format: functional; outline: as §1

Question: What does the source list for Cc1cc2c(c(=O)o1)C(=O)[C@@H]1[C@@H](C)[C@]3(O)CC(=O)C(C)(C)C(=O)[C@@]3(O)[C@@H](O)[C@@]1(C)O2?
Answer: Activity [1]: Non-toxic; inhibition [2]: inactive; inhibition [3]: inactive; inhibition at 33.3 µM [4]: < 35%; inhibition at 33.3 µM [5]: < 35%

Question: Cc1oc(=O)c2c(c1C)O[C@@]1(C)[C@H](C2=O)[C@@H](C)[C@]2(O)CC(=O)C(C)(C)C(=O)[C@@]2(O)[C@H]1O was tested. Which Activity [1] did it give?
Answer: Non-toxic

Question: What about the inhibition at 40 µM [6] of the same compound?
Answer: 43%

Question: And the inhibition at 40 µM [7]?
Answer: 42%

Question: And the inhibition [2]?
Answer: Dose-dependent effect

Question: What about the inhibition [3] of the same compound?
Answer: Dose-dependent effect

Question: And the inhibition at 33.3 µM [4]?
Answer: < 35%

Question: And the inhibition at 33.3 µM [5]?
Answer: < 35%

Question: Which Activity [1] does the source give for Cc1oc(=O)c2c(c1C)O[C@@]1(C)[C@H](C2)[C@@H](C)[C@]2(O)CC(=O)C(C)(C)C(=O)[C@@]2(O)[C@H]1O here?
Answer: Non-toxic

Question: What about the inhibition [2] of the same compound?
Answer: inactive

Question: What about the inhibition [3] of the same compound?
Answer: inactive

Question: And the inhibition at 33.3 µM [4]?
Answer: < 35%

Question: What about the inhibition at 33.3 µM [5] of the same compound?
Answer: < 35%

Question: Which Activity [1] does the source give for Cc1oc(=O)c2c(c1C)O[C@@]1(C)[C@@H]([C@@H](C)[C@]3(O)CC(=O)C(C)(C)C(=O)[C@@]3(O)[C@H]1O)[C@H]2O here?
Answer: Non-toxic

Question: What about the inhibition at 40 µM [6] of the same compound?
Answer: 69%

Question: And the inhibition at 40 µM [7]?
Answer: 47%

Question: What about the inhibition [2] of the same compound?
Answer: Dose-dependent effect

Question: What about the inhibition [3] of the same compound?
Answer: Dose-dependent effect

Question: And the inhibition at 33.3 µM [4]?
Answer: < 35%

Question: What about the inhibition at 33.3 µM [5] of the same compound?
Answer: < 35%
